Measured values of several laboratories.
Compare with care: the assays were run in different laboratories.
Target: Rhodopsin kinase GRK7 (GRK7, Homo sapiens, UniProt Q8WTQ7)
One construct used (Q8WTQ7 1-553): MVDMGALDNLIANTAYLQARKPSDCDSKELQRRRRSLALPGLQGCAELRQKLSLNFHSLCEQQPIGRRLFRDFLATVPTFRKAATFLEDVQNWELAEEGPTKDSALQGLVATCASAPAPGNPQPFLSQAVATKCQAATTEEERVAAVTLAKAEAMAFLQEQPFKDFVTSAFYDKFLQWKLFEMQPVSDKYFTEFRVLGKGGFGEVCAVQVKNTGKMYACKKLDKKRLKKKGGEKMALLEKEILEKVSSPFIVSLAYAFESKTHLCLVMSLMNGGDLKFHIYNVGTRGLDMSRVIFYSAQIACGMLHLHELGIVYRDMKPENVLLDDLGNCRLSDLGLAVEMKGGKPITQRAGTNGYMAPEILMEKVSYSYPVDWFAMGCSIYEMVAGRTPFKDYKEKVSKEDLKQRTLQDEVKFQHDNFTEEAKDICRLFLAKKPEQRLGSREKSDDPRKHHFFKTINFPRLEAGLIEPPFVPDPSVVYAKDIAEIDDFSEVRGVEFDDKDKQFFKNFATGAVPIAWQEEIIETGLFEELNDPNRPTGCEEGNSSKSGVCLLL

Compound	assay	conditions	endpoint	result
CCCOc1ccc(OC)c(F)c1C(=O)c1ccc(C(=O)N[C@@H]2CNC[C@H]2NC(=O)c2ccc3[nH]ncc3c2)cc1	enzyme activity, inhibitor	10 µM	remaining activity	107%
Cc1cc(NC(=O)c2cccc3cc(-c4cccc5[nH]nc(N)c45)ccc23)ccc1F	enzyme activity, inhibitor	0.1 µM	activity vs control	114%
CCCS(=O)(=O)Nc1ccc(F)c(C(=O)c2c[nH]c3ncc(-c4ccc(Cl)cc4)cc23)c1F	enzyme activity, inhibitor	1 µM	inhibition	< 10%
COc1cc(Cl)c(C(=O)N[C@@H](CN[C@H]2CC[C@@H](N)CC2)Cc2ccc(C#N)cc2)cc1-c1ccc(CN[C@H](C)c2ccc(C)cc2)o1	enzyme activity, inhibitor	1 µM	remaining activity	102%
O=C(Nc1cnn(-c2csc(C(=O)NC3COC3)c2)c1)Nc1c(F)cccc1Cl	enzyme activity, inhibitor	5 µM	remaining activity	94%
CC(C)(C)c1nc2c(s1)c1nc(N)ncc1c1ccc(NS(=O)(=O)c3c(F)cccc3F)c(F)c12	enzyme activity, inhibitor, radiometric	1 µM	remaining activity	81%
Nc1ncnc2occ(-c3ccc(NC(=O)Nc4cc(C(F)(F)F)ccc4F)cc3)c12	cell-free assay, inhibitor	20 µM	remaining signal	77%
CC1=C(C#N)C(c2ccc3c(c2)c(NC(=O)c2ccccc2C)nn3C)C(C#N)=C(C)N1	cell-free assay, competition with immobilised ligand	1 µM	remaining binding	70%
Cc1ccc(C(=O)NCc2ccsc2)cc1C#Cc1cn(C(C)C)c2ncnc(N)c12	enzyme activity, inhibitor	1 µM	activity vs control	100%
O=C(O)[C@@H]1[C@@H](Cn2nnc3ccccc3c2=O)CC[C@H]1C(=O)c1ccc(OCCC2CCOCC2)cc1	cell-free assay, competition with immobilised ligand	1 µM	remaining binding	100%
COc1cc2ncnc(Nc3ccc(Oc4ccccc4)cc3C)c2cc1OC	enzyme activity, inhibitor	1 µM	inhibition	-3%
N#CCCc1ccc2c(c1)-c1[nH]c3ccc([N+](=O)[O-])cc3c1CC(=O)N2	cell-free assay	0.5 µM	remaining signal	97.7%
Cc1nc(Cc2cccc(C(F)(F)F)c2)sc1-c1ccc(C(N)=O)nc1	cell-free assay, competition with immobilised ligand	1 µM	remaining binding	100%
C[C@@H]1CCN(c2nccc(-c3cnn4ncccc34)n2)C1	binding	1 µM	remaining binding	82%
CCC(=O)N[C@H]1CC[C@@H](C(=O)N(C)c2ccc(-c3nc4ccccc4o3)cc2)C1	cell-free assay, competition with immobilised ligand	1 µM	remaining binding	82%
COc1cc2c(N3CCN(C(=O)Nc4ccc(OC(C)C)cc4)CC3)ncnc2cc1OCCCN1CCCCC1	cell-free assay	0.5 µM	remaining signal	104%
CS(=O)(=O)c1cc(C2(NC(=O)c3cncc4c3cnn4-c3ccc(F)cc3)CC2)ccn1	cell-free assay, competition with immobilised ligand	1 µM	remaining binding	96%
O=C(Nc1cnn(-c2csc(C(=O)NC3COC3)c2)c1)Nc1ccccc1Cl	enzyme activity, inhibitor	5 µM	remaining activity	96.4%
